Measurements: ChEMBL document CHEMBL4219120, “Synthesis and SAR study of new hydroxy and chloro-substituted 2,4-diphenyl 5H-chromeno[4,3-b]pyridines as selective topoisomerase IIα-targeting anticancer agents” (Bioorg Med Chem, 2018)
Where a name gives a salt, the structure may show the parent alone. Active and inactive are the calls of the source. No cut-off for these calls is given here.

Key:
T47D = assay: Antiproliferative activity against human T47D cells after 72 hrs by CCK-8 assay; type: functional, cell-based
In short: (§1)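 Cells seeded at 2-4 x 10^4 per well and grown overnight in medium with 10% FBS (37 °C, 5% CO2). After 4 h FBS starvation, medium was replaced with medium containing graded compound concentrations for 72 h. CCK-8 was added for 4 h more, then absorbance read at 450 nm. IC50 came from a four-parameter logistic fit. Mean ± S.D. of three experiments, each in triplicate.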

[1] = biological target: DNA topoisomerase 2-alpha (Homo sapiens) (UniProt P11388); assay: Inhibition of recombinant human topoisomerase 2alpha assessed as decrease in relaxation of supercoiled pBR322 DNA at 20 uM after 30 mins by agarose gel electrophoresis relative to control
In short: (§2)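 Recombinant human topo IIα (1 unit) with 100 ng supercoiled pBR322 in 10 mM Tris-HCl pH 7.9, 50 mM NaCl, 50 mM KCl, 5 mM MgCl2, 1 mM EDTA, 1 mM ATP, 15 µg/mL BSA, 30 min at 37 °C. Quenched with 7 mM EDTA. 0.8% agarose/TAE gel, 50 V, 1 h; EtBr stain; UV densitometry. Compounds came from 20 mM DMSO stocks. 20 µM was tested only when inhibition at 100 µM exceeded 30%. Etoposide was the positive control.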

[2] = biological target: DNA topoisomerase 2-alpha (Homo sapiens) (UniProt P11388); assay: Inhibition of recombinant human topoisomerase 2alpha assessed as decrease in relaxation of supercoiled pBR322 DNA at 100 uM after 30 mins by agarose gel electrophoresis relative to control; in short: as §2
HeLa = assay: Antiproliferative activity against human HeLa cells after 72 hrs by CCK-8 assay; type: functional, cell-based; in short: as §1
HCT-15 = assay: Antiproliferative activity against human HCT15 cells after 72 hrs by CCK-8 assay; type: functional, cell-based; conditions: HCT-15, 72 h; in short: as §1
[3] = biological target: T1, DNA topoisomerase 1 (Homo sapiens) (UniProt P11387); assay: Inhibition of recombinant human topoisomerase 1 assessed as decrease in relaxation of supercoiled pBR322 DNA at 100 uM after 30 mins by agarose gel electrophoresis relative to control
T1 sequence (whole entry): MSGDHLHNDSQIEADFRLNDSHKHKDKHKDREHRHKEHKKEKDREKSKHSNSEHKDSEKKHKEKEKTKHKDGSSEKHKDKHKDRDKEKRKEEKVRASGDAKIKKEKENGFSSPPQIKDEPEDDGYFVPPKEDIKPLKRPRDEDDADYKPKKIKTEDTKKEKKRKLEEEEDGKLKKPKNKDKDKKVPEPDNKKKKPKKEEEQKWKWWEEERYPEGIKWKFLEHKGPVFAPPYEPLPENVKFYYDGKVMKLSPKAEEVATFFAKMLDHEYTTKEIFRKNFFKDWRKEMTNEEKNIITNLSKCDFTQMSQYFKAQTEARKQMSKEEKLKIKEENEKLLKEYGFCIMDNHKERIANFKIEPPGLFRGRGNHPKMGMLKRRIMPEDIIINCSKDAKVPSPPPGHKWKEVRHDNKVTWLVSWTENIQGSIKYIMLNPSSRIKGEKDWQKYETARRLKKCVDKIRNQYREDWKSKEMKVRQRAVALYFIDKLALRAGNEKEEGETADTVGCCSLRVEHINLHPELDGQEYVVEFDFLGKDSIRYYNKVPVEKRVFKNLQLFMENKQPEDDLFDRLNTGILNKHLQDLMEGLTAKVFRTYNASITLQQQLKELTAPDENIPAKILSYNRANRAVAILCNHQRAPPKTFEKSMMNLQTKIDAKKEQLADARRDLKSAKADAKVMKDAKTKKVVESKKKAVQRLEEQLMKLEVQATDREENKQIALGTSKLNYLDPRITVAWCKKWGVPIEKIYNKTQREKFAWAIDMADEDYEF
In short: (§3)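 Supercoiled pBR322 (100 ng) with 1 unit recombinant human topo I in 10 mM Tris-HCl pH 7.9, 150 mM NaCl, 0.1% BSA, 0.1 mM spermidine, 5% glycerol, 30 min at 37 °C. Stopped with SDS/dye stop solution. Run on 0.8% agarose in TAE, 50 V, 1 h; EtBr-stained; bands quantitated under UV. Compounds came from 20 mM DMSO stocks. 20 µM was tested only when inhibition at 100 µM exceeded 30%. Camptothecin was the positive control.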

[4] = biological target: DNA topoisomerase 2-alpha (Homo sapiens) (UniProt P11388); assay: Inhibition of recombinant human topoisomerase 2alpha assessed as decrease in relaxation of supercoiled pBR322 DNA at 20 uM after 30 mins by agarose gel electrophoresis relative to etoposide
[5] = biological target: DNA topoisomerase 2-alpha (Homo sapiens) (UniProt P11388); assay: Inhibition of recombinant human topoisomerase 2alpha assessed as decrease in relaxation of supercoiled pBR322 DNA at 100 uM after 30 mins by agarose gel electrophoresis relative to etoposide
[6] = biological target: T1, DNA topoisomerase 1 (Homo sapiens); assay: Inhibition of recombinant human topoisomerase 1 assessed as decrease in relaxation of supercoiled pBR322 DNA at 100 uM after 30 mins by agarose gel electrophoresis relative to camptothecin
[7] = biological target: T1, DNA topoisomerase 1 (Homo sapiens); assay: Inhibition of recombinant human topoisomerase 1 assessed as decrease in relaxation of supercoiled pBR322 DNA at 20 uM after 30 mins by agarose gel electrophoresis relative to control; in short: as §3
[8] = biological target: T1, DNA topoisomerase 1 (Homo sapiens); assay: Inhibition of recombinant human topoisomerase 1 assessed as decrease in relaxation of supercoiled pBR322 DNA at 20 uM after 30 mins by agarose gel electrophoresis relative to camptothecin

Chain of DNA topoisomerase 2-alpha (Homo sapiens) (P11388 whole entry): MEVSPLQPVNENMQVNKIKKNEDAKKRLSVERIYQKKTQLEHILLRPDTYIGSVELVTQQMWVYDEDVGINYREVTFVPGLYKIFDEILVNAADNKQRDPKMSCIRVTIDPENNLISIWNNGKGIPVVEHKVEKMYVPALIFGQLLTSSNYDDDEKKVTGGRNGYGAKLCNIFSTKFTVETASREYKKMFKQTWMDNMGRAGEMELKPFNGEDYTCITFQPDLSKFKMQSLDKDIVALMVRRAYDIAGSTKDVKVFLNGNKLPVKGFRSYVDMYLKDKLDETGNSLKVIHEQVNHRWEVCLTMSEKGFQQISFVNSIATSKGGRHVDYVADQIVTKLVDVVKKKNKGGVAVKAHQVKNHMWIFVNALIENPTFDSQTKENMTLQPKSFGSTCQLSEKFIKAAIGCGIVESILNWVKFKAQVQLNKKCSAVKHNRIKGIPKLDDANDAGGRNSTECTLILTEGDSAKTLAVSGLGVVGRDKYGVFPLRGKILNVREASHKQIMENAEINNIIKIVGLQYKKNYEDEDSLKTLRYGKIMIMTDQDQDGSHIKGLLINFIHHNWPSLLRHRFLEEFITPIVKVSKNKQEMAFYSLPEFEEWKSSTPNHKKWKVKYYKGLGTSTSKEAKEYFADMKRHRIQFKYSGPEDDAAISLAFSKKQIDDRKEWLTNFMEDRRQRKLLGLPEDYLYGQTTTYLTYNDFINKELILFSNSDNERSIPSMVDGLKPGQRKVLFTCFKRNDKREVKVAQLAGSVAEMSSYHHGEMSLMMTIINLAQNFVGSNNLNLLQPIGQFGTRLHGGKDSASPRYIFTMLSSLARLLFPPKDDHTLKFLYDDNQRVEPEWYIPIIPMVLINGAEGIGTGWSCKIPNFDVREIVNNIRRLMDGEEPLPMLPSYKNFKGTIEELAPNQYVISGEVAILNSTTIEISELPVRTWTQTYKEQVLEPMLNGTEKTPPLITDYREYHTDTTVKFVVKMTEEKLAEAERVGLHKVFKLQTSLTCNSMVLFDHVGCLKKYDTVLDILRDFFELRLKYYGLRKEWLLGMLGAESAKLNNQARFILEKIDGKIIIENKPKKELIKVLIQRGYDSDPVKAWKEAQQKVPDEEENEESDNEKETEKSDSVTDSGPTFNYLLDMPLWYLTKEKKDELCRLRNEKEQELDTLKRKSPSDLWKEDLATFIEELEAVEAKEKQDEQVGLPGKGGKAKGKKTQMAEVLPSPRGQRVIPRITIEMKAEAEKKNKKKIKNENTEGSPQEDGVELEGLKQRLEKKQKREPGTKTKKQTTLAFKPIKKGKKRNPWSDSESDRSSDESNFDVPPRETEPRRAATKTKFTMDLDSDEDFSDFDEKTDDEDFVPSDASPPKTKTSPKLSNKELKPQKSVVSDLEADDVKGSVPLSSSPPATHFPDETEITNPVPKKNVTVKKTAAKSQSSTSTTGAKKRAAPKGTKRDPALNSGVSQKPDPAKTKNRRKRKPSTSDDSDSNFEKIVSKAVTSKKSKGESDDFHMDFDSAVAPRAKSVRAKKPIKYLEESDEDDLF

Oc1cccc(-c2cc(-c3ccc(Cl)cc3)c3c(n2)-c2ccccc2OC3)c1
IC50 (T47D): 750 nM
inhibition [1]: 4.7%
inhibition [2]: 66.7%
IC50 (HeLa): 1940 nM
IC50 (HCT-15): 4570 nM
inhibition [3]: 20.2%

Oc1ccccc1-c1cc(-c2ccccc2Cl)nc2c1COc1ccccc1-2
IC50 (T47D): > 50000 nM
inhibition [1]: 47.3%
inhibition [2]: 79.1%
IC50 (HeLa): > 50000 nM
IC50 (HCT-15): > 50000 nM
fold change (FC) [4]: 1.33
inhibition [3]: 4.7%
fold change (FC) [5]: 1.19
fold change (FC) [6]: 0.06

Oc1ccc(-c2cc(-c3ccc(Cl)cc3)nc3c2COc2ccccc2-3)cc1
IC50 (T47D): 1720 nM
inhibition [1]: 41.9%
inhibition [2]: 87.8%
IC50 (HeLa): 860 nM
IC50 (HCT-15): 1830 nM
fold change (FC) [4]: 1.18
inhibition [3]: inactive
fold change (FC) [5]: 1.32
fold change (FC) [6]: inactive

COc1cccc2c1C(=O)c1c(O)c3c(c(O)c1C2=O)C[C@@](O)(C(=O)CO)C[C@@H]3O[C@H]1C[C@H](N)[C@H](O)[C@H](C)O1 [DOXORUBICIN HYDROCHLORIDE]
IC50 (HeLa): 1700 nM
IC50 (HCT-15): 730 nM

Oc1ccc(-c2cc(-c3ccc(Cl)cc3)c3c(n2)-c2ccccc2OC3)cc1
IC50 (T47D): 1380 nM
inhibition [1]: 19.9%
inhibition [2]: 100%
IC50 (HeLa): 2080 nM
IC50 (HCT-15): 1850 nM
inhibition [3]: 38.5%
inhibition [7]: 1.7%

Oc1cccc(-c2cc(-c3ccc(Cl)cc3)nc3c2COc2ccccc2-3)c1
IC50 (T47D): 1180 nM
inhibition [1]: 63.8%
inhibition [2]: 71.3%
IC50 (HeLa): 760 nM
IC50 (HCT-15): 2300 nM
fold change (FC) [4]: 1.8
inhibition [3]: 28.8%
fold change (FC) [5]: 1.07
fold change (FC) [6]: 0.36

Oc1ccccc1-c1cc(-c2ccc(Cl)cc2)nc2c1oc1ccccc12
fold change (FC) [8]: 0.93
fold change (FC) [4]: 0.63
fold change (FC) [5]: 0.99
fold change (FC) [6]: 1.39

Oc1cccc(-c2cc(-c3ccccc3Cl)nc3c2oc2ccccc23)c1
fold change (FC) [8]: 0.98
fold change (FC) [4]: 0.42
fold change (FC) [5]: 0.95
fold change (FC) [6]: 1.22

Oc1cccc(-c2cc(-c3cccc(Cl)c3)nc3c2oc2ccccc23)c1
fold change (FC) [8]: 2.02
fold change (FC) [4]: 0.65
fold change (FC) [5]: 0.98
fold change (FC) [6]: 1.12

Oc1ccc(-c2cc(-c3cccc(Cl)c3)nc3c2COc2ccccc2-3)cc1
IC50 (T47D): 880 nM
inhibition [1]: 57.3%
inhibition [2]: 95.9%
IC50 (HeLa): 890 nM
IC50 (HCT-15): 1770 nM
fold change (FC) [4]: 1.61
inhibition [3]: inactive
fold change (FC) [5]: 1.44
fold change (FC) [6]: inactive

Oc1ccc(-c2cc(-c3ccccc3Cl)nc3c2oc2ccccc23)cc1
fold change (FC) [8]: 1.99
fold change (FC) [4]: 0.56
fold change (FC) [5]: 1.07
fold change (FC) [6]: 1.39

CC[C@@]1(O)C(=O)OCc2c1cc1n(c2=O)Cc2cc3ccccc3nc2-1 [CAMPTOTHECIN]
IC50 (T47D): 490 nM
IC50 (HeLa): 130 nM
IC50 (HCT-15): 20 nM

Oc1ccc(-c2cc(-c3ccccc3Cl)c3c(n2)-c2ccccc2OC3)cc1
IC50 (T47D): 940 nM
inhibition [1]: 48.1%
inhibition [2]: 63.5%
IC50 (HeLa): 680 nM
IC50 (HCT-15): 4720 nM
inhibition [3]: 56.1%
inhibition [7]: inactive

Oc1ccccc1-c1cc(-c2ccccc2Cl)c2c(n1)-c1ccccc1OC2
IC50 (T47D): 1660 nM
inhibition [1]: 45.5%
inhibition [2]: 78.1%
IC50 (HeLa): > 50000 nM
IC50 (HCT-15): > 50000 nM
inhibition [3]: inactive

Oc1ccccc1-c1cc(-c2cccc(Cl)c2)nc2c1oc1ccccc12
fold change (FC) [8]: 0.38
fold change (FC) [4]: 0.91
fold change (FC) [5]: 0.97
fold change (FC) [6]: 1.01

Oc1ccc(-c2cc(-c3cccc(Cl)c3)nc3c2oc2ccccc23)cc1
fold change (FC) [8]: 1.29
fold change (FC) [4]: 0.77
fold change (FC) [5]: 1.01
fold change (FC) [6]: 1.56

Oc1cccc(-c2cc(-c3ccccc3Cl)nc3c2COc2ccccc2-3)c1
IC50 (T47D): 700 nM
inhibition [1]: 57.3%
fold change (FC) [8]: 0.05
inhibition [2]: 90.8%
IC50 (HeLa): 2500 nM
IC50 (HCT-15): 870 nM
fold change (FC) [4]: 1.61
inhibition [3]: 79.1%
fold change (FC) [5]: 1.37
fold change (FC) [6]: 0.99
inhibition [7]: 1.7%

COc1cc([C@@H]2c3cc4c(cc3[C@@H](O[C@@H]3O[C@@H]5CO[C@@H](C)O[C@H]5[C@H](O)[C@H]3O)[C@H]3COC(=O)[C@H]23)OCO4)cc(OC)c1O [ETOPOSIDE]
IC50 (T47D): 320 nM
IC50 (HCT-15): 2450 nM

Oc1ccccc1-c1cc(-c2cccc(Cl)c2)nc2c1COc1ccccc1-2
IC50 (T47D): 1230 nM
inhibition [1]: 51.9%
inhibition [2]: 75.1%
IC50 (HeLa): 680 nM
IC50 (HCT-15): 2230 nM
fold change (FC) [4]: 1.46
inhibition [3]: 4.4%
fold change (FC) [5]: 1.13
fold change (FC) [6]: 0.06

Oc1cccc(-c2cc(-c3cccc(Cl)c3)c3c(n2)-c2ccccc2OC3)c1
IC50 (T47D): 860 nM
inhibition [1]: inactive
inhibition [2]: 63.6%
IC50 (HeLa): 820 nM
IC50 (HCT-15): 1230 nM
inhibition [3]: 12%

Oc1ccccc1-c1cc(-c2cccc(Cl)c2)c2c(n1)-c1ccccc1OC2
IC50 (T47D): > 50000 nM
inhibition [2]: 18.9%
IC50 (HeLa): > 50000 nM
IC50 (HCT-15): > 50000 nM
inhibition [3]: 21.1%

Oc1cccc(-c2cc(-c3cccc(Cl)c3)nc3c2COc2ccccc2-3)c1
IC50 (T47D): 720 nM
inhibition [1]: 63.7%
fold change (FC) [8]: inactive
inhibition [2]: 84%
IC50 (HeLa): 680 nM
IC50 (HCT-15): 2130 nM
fold change (FC) [4]: 1.79
inhibition [3]: 30%
fold change (FC) [5]: 1.26
fold change (FC) [6]: 0.36
inhibition [7]: inactive

Oc1ccccc1-c1cc(-c2ccc(Cl)cc2)nc2c1COc1ccccc1-2
IC50 (T47D): > 50000 nM
inhibition [1]: 56.6%
inhibition [2]: 88.9%
IC50 (HeLa): > 50000 nM
IC50 (HCT-15): 1660 nM
fold change (FC) [4]: 1.59
inhibition [3]: 7.6%
fold change (FC) [5]: 1.34
fold change (FC) [6]: 0.1

Oc1ccc(-c2cc(-c3ccc(Cl)cc3)nc3c2oc2ccccc23)cc1
fold change (FC) [8]: 1.4
fold change (FC) [4]: 1.75
fold change (FC) [5]: 1.15
fold change (FC) [6]: 1.62

Oc1ccccc1-c1cc(-c2ccc(Cl)cc2)c2c(n1)-c1ccccc1OC2
IC50 (T47D): > 50000 nM
inhibition [1]: inactive
inhibition [2]: 34.7%
IC50 (HeLa): > 50000 nM
IC50 (HCT-15): > 50000 nM
inhibition [3]: 20.1%

Oc1cccc(-c2cc(-c3ccc(Cl)cc3)nc3c2oc2ccccc23)c1
fold change (FC) [8]: 2.09
fold change (FC) [4]: 0.27
fold change (FC) [5]: 1.01
fold change (FC) [6]: 1.32

Oc1ccccc1-c1cc(-c2ccccc2Cl)nc2c1oc1ccccc12
fold change (FC) [4]: 0.62
fold change (FC) [5]: 0.98
fold change (FC) [6]: 0.18

Oc1cccc(-c2cc(-c3ccccc3Cl)c3c(n2)-c2ccccc2OC3)c1
IC50 (T47D): 860 nM
inhibition [1]: 57%
inhibition [2]: 91.7%
IC50 (HeLa): 740 nM
IC50 (HCT-15): 1520 nM
inhibition [3]: inactive
